For assay [1], the system named is Escherichia coli. The assay is described as follows: Antibacterial activity against Escherichia coli after 18 hrs by broth microdilution method. The class given is functional. Put shortly:
(§1)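 Broth microdilution; compounds dissolved in DMSO (10 mg in 1 mL), serially diluted in Mueller-Hinton medium to 0.2–100 µg/mL. MIC taken as lowest concentration giving no visible growth. DMSO solvent control at matching dilutions.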
A general note: In broth dilution the organism is exposed to a series of concentrations in liquid medium.

Assay [2] deals with Staphylococcus aureus. The assay is described as follows: Antibacterial activity against Staphylococcus aureus after 18 hrs by broth microdilution method. It counts as functional. Put shortly:
as §1

In assay [3] the test system is Mycobacterium tuberculosis. The assay is described as follows: Inhibition of Mycobacterium tuberculosis His6-tagged InhA expressed in Escherichia coli BL21 using trans-2-dodecenoyl-coA as substrate at 50 uM.

Data on 56 compounds can be found in ChEMBL document CHEMBL3745673, “Synthesis, antimycobacterial screening and ligand-based molecular docking studies on novel pyrrole derivatives bearing pyrazoline, isoxazole and phenyl thiourea moieties” (Eur J Med Chem, 2016).

One may read the MIC as the lowest concentration that inhibits growth of the organism. In general, inhibition refers to the share of the control response that was lost under treatment.

Converted amounts (≈) assume the structure as drawn. The source made the active and inactive calls. No cut-off for these calls is given here.

With `CC(=O)N1N=C(c2ccc(-n3cccc3)cc2)CC1c1cccc(Oc2ccccc2)c1` (configuration not stated), the MIC in assay [1] amounted to 50 µg/mL (≈ 119 µM); in assay [2], 100 µg/mL (≈ 237 µM).

As to `Clc1ccc(-c2cc(-c3ccc(-n4cccc4)cc3)on2)c(Cl)c1`, the MIC in assay [1] came to 50 µg/mL (≈ 141 µM); in assay [2] it was 25 µg/mL (≈ 70.4 µM).

Turning to `Cc1ccc(C)n1-c1ccccc1NC(=S)Nc1ccc([N+](=O)[O-])cc1`, the MIC was 0.4 µg/mL (≈ 1.09 µM) in assay [1] and 0.2 µg/mL (≈ 0.546 µM) in assay [2].

Consider `CC(=O)N1N=C(c2ccc(-n3cccc3)cc2)CC1c1ccc(C)cc1` (configuration not stated), for which the MIC in assay [1] came to 12.5 µg/mL (≈ 36.4 µM); in assay [2], 25 µg/mL (≈ 72.8 µM).

As to `O=C(/C=C/c1ccc(Cl)cc1)c1ccc(-n2cccc2)cc1`, the MIC in assay [1] and in assay [2] was 50 µg/mL (≈ 162 µM) throughout.

As to `O=C(/C=C/c1cccc(Br)c1)c1ccc(-n2cccc2)cc1`, the MIC worked out at 25 µg/mL (≈ 71 µM) in assay [1] and 50 µg/mL (≈ 142 µM) in assay [2].

With `Cc1ccc(C)n1-c1ccccc1NC(=S)Nc1ccc(Cl)cc1`, the inhibition result in assay [3] was “inactive”. Moreover, the MIC in assay [1] and in assay [2] was 0.2 µg/mL (≈ 0.562 µM) throughout.

On to `COc1cccc(/C=C/C(=O)c2ccc(-n3cccc3)cc2)c1`, for which the MIC in assay [1] was determined as 12.5 µg/mL (≈ 41.2 µM); in assay [2] it was 25 µg/mL (≈ 82.4 µM).

`O=C(O)c1cn(C2CC2)c2cc(N3CCNCC3)c(F)cc2c1=O` [CIPROFLOXACIN] returned an MIC in assay [2] of 0.15 µg/mL (≈ 0.453 µM).

On to `Cc1ccc(-c2cc(-c3ccc(-n4cccc4)cc3)on2)cc1`, for which the MIC in assay [1] was found to be 12.5 µg/mL (≈ 41.6 µM); in assay [2], 25 µg/mL (≈ 83.2 µM).

For `COc1ccc(C2CC(c3ccc(-n4cccc4)cc3)=NN2C(C)=O)c(OC)c1` (configuration not stated), the MIC in assay [1] stood at 12.5 µg/mL (≈ 32.1 µM); in assay [2], 25 µg/mL (≈ 64.2 µM).

As for `c1coc(-c2cc(-c3ccc(-n4cccc4)cc3)on2)c1`, the MIC in assay [1] turned out to be 25 µg/mL (≈ 90.5 µM); in assay [2] it was 50 µg/mL (≈ 181 µM).

Take `CC(=O)N1N=C(c2ccc(-n3cccc3)cc2)CC1c1ccco1` (configuration not stated): the MIC in assay [1] was found to be 100 µg/mL (≈ 313 µM); in assay [2], 50 µg/mL (≈ 157 µM).

As for `CC(=O)N1N=C(c2ccc(-n3cccc3)cc2)CC1c1cccc(Cl)c1Cl` (configuration not stated), the MIC in assay [1] came to 50 µg/mL (≈ 126 µM); in assay [2] it was 25 µg/mL (≈ 62.8 µM).

Regarding `Cc1ccc(C)n1-c1ccccc1NC(=S)Nc1ccc(F)cc1`, the MIC in assay [1] and in assay [2] was 0.8 µg/mL (≈ 2.36 µM) throughout.

Turning to `COc1ccc(/C=C/C(=O)c2ccc(-n3cccc3)cc2)cc1OC`, the MIC in assay [1] and in assay [2] was 12.5 µg/mL (≈ 37.5 µM) in each case.

`CC(C)c1ccc(/C=C/C(=O)c2ccc(-n3cccc3)cc2)cc1`: the MIC in assay [1] and in assay [2] was 12.5 µg/mL (≈ 39.6 µM) throughout.

With `O=C(/C=C/c1c(Cl)cccc1Cl)c1ccc(-n2cccc2)cc1`, the MIC came out at 50 µg/mL (≈ 146 µM) in assay [1] and 25 µg/mL (≈ 73.1 µM) in assay [2].

On to `Cc1ccc(C)n1-c1ccccc1NC(=S)Nc1ccccc1Br`, for which the MIC in assay [1] is 0.8 µg/mL (≈ 2 µM); in assay [2], 1.6 µg/mL (≈ 4 µM).

Turning to `c1ccc(-c2cc(-c3ccc(-n4cccc4)cc3)on2)cc1`, the MIC came to 25 µg/mL (≈ 87.3 µM) in assay [1] and 50 µg/mL (≈ 175 µM) in assay [2].

On to `Clc1ccc(-c2cc(-c3ccc(-n4cccc4)cc3)on2)cc1`, for which the MIC in assay [1] and in assay [2] was 25 µg/mL (≈ 77.9 µM) throughout.

For the compound `CC(=O)N1N=C(c2ccc(-n3cccc3)cc2)CC1c1ccccc1` (configuration not stated), the MIC in assay [1] and in assay [2] was 50 µg/mL (≈ 152 µM) in each case.

As for `O=C(/C=C/c1ccccc1Cl)c1ccc(-n2cccc2)cc1`, the MIC in assay [1] is 50 µg/mL (≈ 162 µM); in assay [2], 25 µg/mL (≈ 81.2 µM).

As for `O=C(/C=C/c1ccccc1O)c1ccc(-n2cccc2)cc1`, the MIC in assay [1] and in assay [2] was 50 µg/mL (≈ 173 µM) in each case.

Regarding `Fc1ccc(-c2cc(-c3ccc(-n4cccc4)cc3)on2)cc1`, the MIC in assay [1] was 12.5 µg/mL (≈ 41.1 µM); in assay [2], 25 µg/mL (≈ 82.1 µM).

On to `CC(=O)N1N=C(c2ccc(-n3cccc3)cc2)CC1c1cccc(Br)c1` (configuration not stated), for which the MIC in assay [1] was 25 µg/mL (≈ 61.2 µM); in assay [2] it was 50 µg/mL (≈ 122 µM).

Take `CC(=O)N1N=C(c2ccc(-n3cccc3)cc2)CC1c1ccc(Cl)cc1` (configuration not stated): the MIC in assay [1] was found to be 50 µg/mL (≈ 137 µM); in assay [2] it was 25 µg/mL (≈ 68.7 µM).

As for `COc1ccc(C2CC(c3ccc(-n4cccc4)cc3)=NN2C(C)=O)cc1OC` (configuration not stated), the MIC in assay [1] is 12.5 µg/mL (≈ 32.1 µM); in assay [2], 25 µg/mL (≈ 64.2 µM).

`Cc1ccc(C)n1-c1ccccc1NC(=S)Nc1ccc(Cl)c(Cl)c1` showed an inhibition in assay [3] of 13%. The MIC in assay [1] and in assay [2] was 0.2 µg/mL (≈ 0.512 µM) in each case.

As for `Clc1cccc(-c2cc(-c3ccc(-n4cccc4)cc3)on2)c1Cl`, the MIC in assay [1] is 25 µg/mL (≈ 70.4 µM); in assay [2], 50 µg/mL (≈ 141 µM).

As for `CC(=O)N1N=C(c2ccc(-n3cccc3)cc2)CC1c1c(Cl)cccc1Cl` (configuration not stated), the MIC stood at 50 µg/mL (≈ 126 µM) in assay [1] and 25 µg/mL (≈ 62.8 µM) in assay [2].

As to `CC(=O)N1N=C(c2ccc(-n3cccc3)cc2)CC1c1ccc(Cl)cc1Cl` (configuration not stated), the MIC in assay [1] stood at 25 µg/mL (≈ 62.8 µM); in assay [2] it was 50 µg/mL (≈ 126 µM).

On to `O=C(/C=C/c1cccc(Cl)c1Cl)c1ccc(-n2cccc2)cc1`, for which the figures for the MIC in assay [1] and in assay [2] were 50 µg/mL (≈ 146 µM) and 25 µg/mL (≈ 73.1 µM), respectively.

For the compound `Cc1ccc(C)n1-c1ccccc1NC(=S)Nc1cccc(Cl)c1`, the MIC in assay [1] was found to be 0.4 µg/mL (≈ 1.12 µM); in assay [2], 0.2 µg/mL (≈ 0.562 µM).

Regarding `COc1ccc(/C=C/C(=O)c2ccc(-n3cccc3)cc2)cc1`, the minimal inhibitory concentration (MIC) is 12.5 µg/mL (≈ 41.2 µM) in assay [1] and 25 µg/mL (≈ 82.4 µM) in assay [2].

For `CC(=O)N1N=C(c2ccc(-n3cccc3)cc2)CC1c1ccccc1Cl` (configuration not stated), the MIC in assay [1] was determined as 25 µg/mL (≈ 68.7 µM); in assay [2], 50 µg/mL (≈ 137 µM).

Consider `CCn1cc(C(=O)O)c(=O)c2cc(F)c(N3CCNCC3)cc21` [NORFLOXACIN], for which the MIC was found to be 4 µg/mL (≈ 12.5 µM) in assay [1] and 2.02 µg/mL (≈ 6.33 µM) in assay [2].

`Oc1cc(Cl)ccc1Oc1ccc(Cl)cc1Cl` gave an inhibition in assay [3] of more than 99%.

Turning to `COc1ccc(-c2cc(-c3ccc(-n4cccc4)cc3)on2)cc1OC`, the MIC in assay [1] and in assay [2] was 25 µg/mL (≈ 72.2 µM) each time.

On to `Brc1ccccc1-c1cc(-c2ccc(-n3cccc3)cc2)on1`, for which the minimal inhibitory concentration (MIC) in assay [1] and in assay [2] was 50 µg/mL (≈ 137 µM) throughout.

As to `Cc1ccc(C)n1-c1ccccc1NC(=S)Nc1cccc(Br)c1`, the MIC in assay [1] and in assay [2] was 0.2 µg/mL (≈ 0.5 µM) throughout.

As to `CC(=O)N1N=C(c2ccc(-n3cccc3)cc2)CC1c1ccccc1Br` (configuration not stated), the figures for the MIC in assay [1] and in assay [2] were 50 µg/mL (≈ 122 µM) and 100 µg/mL (≈ 245 µM), respectively.

As for `Cc1ccc(C)n1-c1ccccc1NC(=S)Nc1ccccc1`, the results for the MIC in assay [1] and in assay [2] were 0.2 µg/mL (≈ 0.622 µM) and 0.8 µg/mL (≈ 2.49 µM), respectively.

Take `O=C(/C=C/c1ccccc1Br)c1ccc(-n2cccc2)cc1`: the MIC in assay [1] was found to be 25 µg/mL (≈ 71 µM); in assay [2] it was 50 µg/mL (≈ 142 µM).

As for `Cc1ccc(NC(=S)Nc2ccccc2-n2c(C)ccc2C)cc1`, the MIC was found to be 6.25 µg/mL (≈ 18.6 µM) in assay [1] and 0.4 µg/mL (≈ 1.19 µM) in assay [2].

On to `O=C(/C=C/c1ccccc1)c1ccc(-n2cccc2)cc1`, for which the MIC in assay [1] and in assay [2] was 25 µg/mL (≈ 91.5 µM) each time.

In the case of `COc1cccc(C2CC(c3ccc(-n4cccc4)cc3)=NN2C(C)=O)c1` (configuration not stated), the MIC in assay [1] was determined as 50 µg/mL (≈ 139 µM); in assay [2] it was 25 µg/mL (≈ 69.6 µM).

For `O=C(/C=C/c1cccc(Oc2ccccc2)c1)c1ccc(-n2cccc2)cc1`, the MIC in assay [1] and in assay [2] was 50 µg/mL (≈ 137 µM) throughout.

On to `O=C(/C=C/c1ccc(Cl)cc1Cl)c1ccc(-n2cccc2)cc1`, for which the MIC in assay [1] and in assay [2] was 50 µg/mL (≈ 146 µM) in each case.

`Clc1ccccc1-c1cc(-c2ccc(-n3cccc3)cc2)on1`: the MIC in assay [1] and in assay [2] was 50 µg/mL (≈ 156 µM) in each case.

As to `c1ccc(Oc2cccc(-c3cc(-c4ccc(-n5cccc5)cc4)on3)c2)cc1`, the MIC in assay [1] and in assay [2] was 50 µg/mL (≈ 132 µM) each time.

Turning to `Brc1cccc(-c2cc(-c3ccc(-n4cccc4)cc3)on2)c1`, the MIC in assay [1] and in assay [2] was 25 µg/mL (≈ 68.5 µM) throughout.

For the compound `CC(=O)N1N=C(c2ccc(-n3cccc3)cc2)CC1c1ccc(F)cc1` (configuration not stated), the MIC in assay [1] and in assay [2] was 12.5 µg/mL (≈ 36 µM) in each case.

In the case of `O=C(/C=C/c1ccc(F)cc1)c1ccc(-n2cccc2)cc1`, the results for the MIC in assay [1] and in assay [2] were 12.5 µg/mL (≈ 42.9 µM) and 25 µg/mL (≈ 85.8 µM), respectively.

On to `Clc1cccc(Cl)c1-c1cc(-c2ccc(-n3cccc3)cc2)on1`, for which the minimal inhibitory concentration (MIC) amounted to 50 µg/mL (≈ 141 µM) in assay [1] and 25 µg/mL (≈ 70.4 µM) in assay [2].

With `O=C(/C=C/c1ccco1)c1ccc(-n2cccc2)cc1`, the MIC in assay [1] and in assay [2] was 25 µg/mL (≈ 95 µM) in each case.
